Screens as filed in PubChem BioAssay.
An excerpt weighted towards active compounds, which were near 2.1% of everything screened.
SR-BI uptake up: SR-BI HDL lipid transfer activation; AID 504775; activation, % at 12.5 µM; CHO ldlA[mSR-BI] cells, DiI-HDL uptake fluorescence, 3 h; 100 = double the neutral-control signal; actives 0.096% (n = 320,000);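 active = mean replicate activation of at least 60% and every replicate at or above 60%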
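system = CHO ldlA[mSR-BI] cells, LDL receptor-null, SR-BI overexpressing | medium = Ham's F12 with 0.5% BSA, HEPES 25 mM, pH 7.4 | probe or stimulus = DiI-HDL 10 µg/mL | compound dosing = single-point compound dose | incubation = compound exposure 3 h, 37 °C | technique = DiI fluorescence, bottom read | read-out = cell-associated DiI fluorescence as measure of HDL uptake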
dFosB activator: mouse delta FosB homodimer activation. P13346. purified delta FosB, TAMRA-CDK5 oligo fluorescence polarization; percent of positive-control signal above neutral wells. activation, % at 25 µM. actives 0.99% (n = 340,000). AID 493131;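 active = mean activation above about 17%, with every replicate also reaching it, limit read from the data, passing the limit was not always enough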
Target sequence (P13346 whole entry, looked up): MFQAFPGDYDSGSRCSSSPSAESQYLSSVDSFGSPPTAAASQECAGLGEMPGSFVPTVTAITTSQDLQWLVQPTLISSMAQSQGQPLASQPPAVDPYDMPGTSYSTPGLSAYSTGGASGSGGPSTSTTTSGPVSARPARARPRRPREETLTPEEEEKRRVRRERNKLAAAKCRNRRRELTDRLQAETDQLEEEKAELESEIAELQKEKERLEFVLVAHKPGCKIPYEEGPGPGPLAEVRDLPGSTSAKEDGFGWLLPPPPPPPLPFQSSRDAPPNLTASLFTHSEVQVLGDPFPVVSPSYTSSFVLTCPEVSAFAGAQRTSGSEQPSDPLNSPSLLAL
PKA-R1A act: activates the PKA-R1A holoenzyme complex; PKA-R1A dissociation, Cy5-IP20 fluorescence polarization; scaled: DMSO 0%, 113 µM cGMP 100%; P00514+P68181; AID 504707; actives 0.083% (n = 340,000); activation, % at 11.4 µM;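 active = percent activation above the mean of all tested compounds plus 3 SD, cut at about 19% in these data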;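 also: higher means more PKAc released from R1A so a rise in polarization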
PKA-R2B activ: activators of human PKA-R2B complex; P22694+P31323; PKA-R2B holoenzyme dissociation, Cy5-IP20 fluorescence polarization; R2B truncated from residue 108, S112A mutant; 0% DMSO only, 100% 113 µM cGMP; activation, % at 11.4 µM; actives 0.079% (n = 340,000); AID 504700;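 active = activation above a cutoff set at the mean over all compounds plus 3 SD, cut at about 18% in these data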;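 also: higher means more holoenzyme dissociation and a rise in polarization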
SR-BI DiI inh: blocks mouse SR-BI lipid uptake from DiI-HDL | Q61009 | inhibition, % at 12.5 µM | actives 0.96% (n = 320,000) | AID 488896 | ldlA[mSR-BI] CHO cells, DiI-HDL uptake fluorescence, 3 h;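 active = mean replicate inhibition of at least 70% and a set share of replicates each scoring 70 or more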
CDK5 p35 inh: blocks human CDK5/p35 kinase activity | inhibition, % at 10 µM | AID 488839 | Recombinant CDK5/p35, ADP-Glo luminescence, 60 min | actives 0.01% (n = 330,000) | Q00535+Q15078;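 active = highest replicate inhibition of at least 50% and at least 75% of replicates reaching 50%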
R1A FP artifact: FP assay interference, PKA-R1A counter-screen; Cy5-IP20 peptide alone, fluorescence polarization artifact counterscreen; activation, % at 11.4 µM; shares compounds with PKA-R1A act; actives 7% (n = 280);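 active = mean activation over triplicate runs exceeds the adjusted cutoff derived for the parent primary screen, cut at about 19% in these data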;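 also: no PKA protein present so any polarization rise reflects compound interference; higher means stronger polarization artifact and likely false positive in parent screen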
PKA-R1A confirm: confirmation of PKA-R1A complex activators. shares compounds with PKA-R1A act. Cy5-IP20 fluorescence polarization, PKA-R1A holoenzyme dissociation. activation, % at 11.4 µM. actives 9% (n = 280). AID 504800;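 active = mean activation over replicate wells exceeds the adjusted hit threshold taken from the earlier primary screen, cut at about 20% in these data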
Of the large screens only hits and unclear results are named; the others gave an inactive call (follow-up assays come after a bar, where shown).

COc1cccc2cc(-c3nnc(SCC(=O)Nc4cc(C(F)(F)F)ccc4Cl)n3N)oc12	PKA-R1A act 20 | R1A FP artifact inactive | PKA-R1A confirm inactive
O=C(c1ccccc1)n1c(=O)cc[nH]c1=O	none
CCOc1ccc(NC(=O)CN(C)C(=O)CCNC(=O)c2ccco2)cc1OCC	PKA-R1A act 19 | R1A FP artifact inactive | PKA-R1A confirm inactive
CC(C)(C)OC(=O)N[C@@H](Cc1ccccc1)c1nnc(SCC(=O)O)o1	none
Cc1nc(-c2ccccc2)sc1C1(C)CC(c2ccc(OC(F)(F)F)cc2)=NO1 (configuration not stated)	PKA-R1A act 19 | R1A FP artifact inactive | PKA-R1A confirm inactive
COc1ccc(C2C(C#N)=C(N)OC(C(C)(C)C)=C2C#N)cc1OC (configuration not stated)	PKA-R1A act 20 | R1A FP artifact inactive | PKA-R1A confirm inactive
CC(=O)N1CCCc2cc(S(=O)(=O)N3CCCC(C)C3)ccc21 (configuration not stated)	none
CC1CCCCC1NS(=O)(=O)c1ccc2c(c1)CC(=O)N2C (configuration not stated)	none
CNC[C@@H]1OCc2ccccc2-c2c(n(C)c3ccccc23)C(=O)N([C@H](C)CO)C[C@@H]1C	none (no result: SR-BI uptake up, dFosB activator, SR-BI DiI inh, CDK5 p35 inh)
CC(C)Oc1cccc(C(=O)NC(=S)Nc2ccccc2N2CCOCC2)c1	PKA-R1A act 19 (no result: SR-BI uptake up) | R1A FP artifact inactive | PKA-R1A confirm inactive
O=C(c1ccc(F)cc1F)N1CCCc2ccccc21	none (no result: SR-BI uptake up, SR-BI DiI inh)
O=C1/C(=C/c2cccnc2)SC(=S)N1CC1CCCO1 (configuration not stated)	PKA-R1A act 25 | R1A FP artifact inactive | PKA-R1A confirm inactive
CCOC(=O)N1CCc2c(sc3ncn(C)c(=O)c23)C1	PKA-R1A act 19 | R1A FP artifact inactive | PKA-R1A confirm inactive
Cc1cc(C)cc(C(=O)NC(CC(N)=O)c2ccc(NC3CCCC3)c([N+](=O)[O-])c2)c1 (configuration not stated)	none
Cc1ccc(C(=O)N/C(=C/c2ccc(-c3cccc([N+](=O)[O-])c3)o2)C(=O)NC(C)(C)C)cc1	none
COc1ccc(NS(=O)(=O)c2cccc(C(=O)N/N=C/c3cn(-c4ccccc4)nc3-c3ccc(OC)cc3)c2)cc1	none (no result: SR-BI uptake up, SR-BI DiI inh)
CCOC(=O)C1=NNC(C(=O)c2ccc(OC)cc2)C1c1ccccc1 (configuration not stated)	PKA-R1A act 20 | R1A FP artifact inactive | PKA-R1A confirm inactive
COc1ccccc1N1CCN(Cc2cnc3ccc(Cl)cn23)CC1	none
CCOc1ccccc1NC(=O)C1CCN(C(=O)C2CC(=O)N(c3ccc(C)cc3)C2)CC1 (configuration not stated)	none (no result: SR-BI uptake up, SR-BI DiI inh)
COc1ccc(N2C(=O)CSC2c2ccc([N+](=O)[O-])cc2)cc1 (configuration not stated)	PKA-R1A act 20 | R1A FP artifact inactive | PKA-R1A confirm inactive
O=C(O)c1nn(CC(=O)N2CCC(Cc3ccccc3)CC2)c(=O)c2ccccc12	PKA-R1A act 21 (no result: SR-BI uptake up, SR-BI DiI inh) | R1A FP artifact inactive | PKA-R1A confirm inactive
CCCC1=NN(c2ccc([N+](=O)[O-])cc2)C(=O)/C1=C/N(C)C	PKA-R1A act 19 | R1A FP artifact inactive | PKA-R1A confirm inactive
CCN1CCN(c2cc(C)c3cc(NC(=O)CCC(=O)Nc4ccc(OC)cc4OC)ccc3n2)CC1	none
O=c1c(Cl)c(NCc2ccccc2Cl)cnn1C12CC3CC(CC(C3)C1)C2	PKA-R1A act 19 | R1A FP artifact inactive | PKA-R1A confirm inactive
CCOC(=O)c1c(NC(=O)C(=O)N/N=C/c2ccccc2OC)sc2c1CCCCC2	none
CCOc1ccccc1Nc1nc(N)nc(CSc2nncn2C)n1	PKA-R1A act 21 | R1A FP artifact inactive | PKA-R1A confirm inactive
